Screening results from PubChem.
A selection: hits, their analogues and other compounds. The true share with any hit is near 2.2%.
Diaph inh CS: diaphorase inhibitors and chemical oxidizers, primary screen, counter-screen for diaphorase-coupled primary assays, biochemical, uHTS, resorufin fluorescence; diaphorase resazurin-to-resorufin fluorescence, NADH, 16 min; bacterial (C. kluyveri) enzyme, not human; inhibition, % at 20 µM; 190,000 compounds, 0.69% hits; AID 1217, 2008;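 active means primary screen inhibition at 20 µM above a set limit, cut at about 50% in these data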;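 further: plate controls were DMSO with full reaction for no effect and wells lacking NADH for full effect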
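System: Diaphorase enzyme from Clostridium kluyveri | Amount: Enzyme working solution with 0.14 U/mL diaphorase | Benchmarks: No-NADH positive control and DMSO neutral control | Signal: Fluorescence of resorufin formed from resazurin, Ex 544/Em 590 nm | Schedule: 16-min room-temperature incubation before reading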
ROMK mod: ROMK potassium channel modulators, primary screen, cell-based, thallium flux, MLSMR library; Tet-inducible ROMK, thallium flux fluorescence; actives lie on both sides; AID 1918, 2009; 130,000 compounds, 2% hits; B-score at 10 µM;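 active means signal ratio slope over the read window, or its plate-corrected B-score, at least 3 SD from the plate mean, either direction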;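 further: B-score of the F/F0 ratio slope over 7 to 12 s after thallium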
Target sequence (P48048 whole entry, looked up): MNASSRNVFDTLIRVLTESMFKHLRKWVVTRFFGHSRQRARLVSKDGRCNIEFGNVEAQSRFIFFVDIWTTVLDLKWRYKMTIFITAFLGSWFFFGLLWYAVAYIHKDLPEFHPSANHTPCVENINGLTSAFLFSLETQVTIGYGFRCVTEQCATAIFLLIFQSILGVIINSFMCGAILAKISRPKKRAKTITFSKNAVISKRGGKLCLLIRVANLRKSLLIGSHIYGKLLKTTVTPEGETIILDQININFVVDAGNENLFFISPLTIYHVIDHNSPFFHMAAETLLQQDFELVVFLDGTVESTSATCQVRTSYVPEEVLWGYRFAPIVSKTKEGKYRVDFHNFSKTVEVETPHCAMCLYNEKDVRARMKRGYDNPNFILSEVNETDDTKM
Diaphorase act: compounds boosting diaphorase resazurin reduction – biochemical, uHTS, resorufin fluorescence, counter-screen for diaphorase-coupled primary assays, primary screen; Diaphorase/resazurin coupled assay, 16 min; stronger effect = higher value; 1 = vehicle wells, 0 = NADH-free wells; activation factor at 20 µM; 190,000 compounds, 0.005% hits;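 active means diaphorase activity raised at least twofold by the compound at 20 µM; inactive means activation factor below 2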
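Measured by – red resorufin fluorescence at 544/590 nm excitation/emission · Test system – Clostridium kluyveri diaphorase, purified enzyme · Incubation – reaction time 16 min, room temperature · Buffer or medium – 50 mM HEPES pH 7.4 with 4.542 mM MgCl2, 0.005% Tween 20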
PMI act hi M6P: human PMI activators, high substrate, primary screen, biochemical, fluorescence intensity, near-saturating mannose 6-phosphate. Mannose-6-phosphate isomerase (Homo sapiens), P34949. coupled PMI enzyme assay, resazurin fluorescence, 20 min; stronger effect = higher value; 1 = untreated enzyme, 0 = substrate-free blank. activation factor at 20 µM. 190,000 compounds, 0.34% hits. AID 1216, 2008;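 active means activation factor of 2 or more at 20 µM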
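Test system: human phosphomannose isomerase with PGI, G6PDH, diaphorase coupling enzymes / Doses: 20 µM compound, 1% DMSO / Times: enzyme reaction with compound 20 min at room temperature / Measured by: Diaphorase-driven resazurin-to-resorufin fluorescence, excitation 544, emission 590 nm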
PMI act: activators of human PMI, primary screen, biochemical, fluorescence intensity, near-Km mannose 6-phosphate; purified human PMI, coupled resazurin fluorescence, 20 min; stronger effect = higher value; 1 = vehicle control, 0 substrate-free wells; Mannose-6-phosphate isomerase (Homo sapiens), P34949; 190,000 compounds, 0.005% hits; activation factor at 20 µM; AID 1214, 2008;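 active means activation factor of 2 or more at 20 µM, relative to plate controls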
G6PDH counter: L. mesenteroides G6PDH inhibitors, counter-screen for G6PDH-coupled screening assays, biochemical, Leuconostoc mesenteroides enzyme; glucose-6-phosphate dehydrogenase [Leuconostoc mesenteroides]; Purified L. mesenteroides G6PDH, diaphorase/resazurin coupled fluorescence, 45 min; inhibition, % at 5 µM; 200,000 compounds, 0.12% hits; AID 1020, 2008; in the data active means inhibition above about 50%
ROMK retest: ROMK channel modulator hit retest, confirmation, cell-based, thallium flux, duplicate, resupplied hits; shares compounds with ROMK mod; normalized thallium flux (F/F0 slope) at 10 µM; 3,000 compounds, 54% hits; fluorescence ratio; stronger effect = lower value; AID 1917, 2009;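 active means Flux at 10 µM at least 3 SD below or above vehicle control mean in one or both replicates; inconclusive means no clear call, values can overlap the other calls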
Active calls of the source: *; ? = inconclusive; . = not tested or not shown.

SMILES	Diaph inh CS	ROMK mod	Diaphorase act	PMI act hi M6P	PMI act	G6PDH counter	ROMK retest
Cc1cccc(N(CC(=O)NC(C)C)C(=O)c2ccc(N3CCCC3)nc2)c1	5	0.23	0.9	1.1	1.1	-4	.
CCC1C2CN(C(C)=O)CC=C2C(C#N)=C(N)C1(C#N)C#N (centres undefined)	23	.	0.8	0.8	1	3	.
Cc1[nH]n(C(N)=S)c(=O)c1N=Nc1ccc2ccccc2c1	32	-1.4	0.7	0.9	1	0	.
CCn1c(SC(C)C)nnc1-c1cc(-c2ccccc2)sc1N	20	-2.8*	0.8	1	1	4	0.073
Cc1ccc2cc(C=O)c(Cl)nc2c1	10	3.7*	0.9	0.6	0.6	3	0.083
CC(C)(C)c1cc(C(=O)N/N=C/c2ccccc2O)n(-c2ccccc2)n1	19	.	0.8	1.1	1	-4	.
N#C/C(=C\c1cccc([N+](=O)[O-])c1)C(=O)NCc1ccc(Cl)cc1	15	-0.067	0.9	0.8	1	8	.
Cc1cc(=O)oc2c3c4c(cc12)OCCN4CCC3	23	.	0.8	0.8	1.1	6	.
CC(C)(C)C(=O)Cn1c(=N)n(Cc2ccccc2)c2ccccc21	27	.	0.7	1	1.1	4	0.047*
COCCNC(=O)C(c1ccc(C)cc1)N(C(=O)C(=O)NC1CCCC1)c1ccc2c(c1)OCCO2 (centres undefined)	-21	0.15	1.2	1	1.1	12	.
CC(=O)Oc1ccc2c(C)cc(=O)oc2c1	9	0.85	0.9	1	1	1	.
COc1ccc(S(=O)(=O)Nc2nc3ccccc3nc2Nc2ccc3c(c2)OCO3)cc1	11	-0.63	0.9	0.9	0.9	-14	.
O=C(ON=C1CCN(c2ccc([N+](=O)[O-])cc2)CC1)c1ccccc1	14	.	0.9	1	0.9	-1	0.067*
Cc1nc2ccccc2c(=O)n1NC(=O)CCC(=O)O	8	0.69	0.9	0.9	0.9	4	.
O=C(Cn1ncc(Cl)c(Cl)c1=O)N1CCc2ccccc21	-2	-3.3*	1	1	1.1	10	?
CC1CCC(C(C)C)C(OC(=O)COC(=O)c2ccc(N)cc2)C1 (centres undefined)	26	.	0.7	0.8	0.8	-15	.
COc1ccc(C2CC(=O)Oc3c(C(CCN4CCCC(C)C4)c4ccc(N(C)C)cc4)c(OC)cc(OC)c32)cc1 (centres undefined)	.	.	.	.	.	.	0.059*
COc1ccc(Cc2nn3c(-c4cc(OC)c(OC)c(OC)c4)nnc3s2)cc1	13	-2.6*	0.9	0.9	0.8	-39	?
Cc1ccc(-n2c(Cl)c(Cl)nc(Cl)c2=O)cc1	18	-4.7*	0.8	0.9	1	1	0.047*
COCCOC(=O)c1c(NC(=O)CN2c3ccccc3CC2C)sc(C(N)=O)c1C (centres undefined)	32	2.2*	0.7	0.8	0.9	-5	?
COc1ccc(Cn2nnnc2C(c2ccc(F)cc2)N2CCN(C3CCCC3)CC2)cc1 (centres undefined)	27	-4.2*	0.7	0.9	0.9	2	0.053*
CN(C)c1ccc(/C=C/c2cc[n+](C)cc2)cc1	-3	-7.3*	1	1.1	1	0	0.044*
CC1=NN(C(=O)c2ccccc2Cl)C(O)(c2cccnc2)C1 (centres undefined)	-14	0.25	1.1	1.1	1.1	-1	?
COc1ccc(/C=C/C(=O)O)cc1S(=O)(=O)NC1CCS(=O)(=O)C1 (centres undefined)	4	0.48	1	0.9	0.9	6	.
Cc1ccc(S(=O)(=O)NNC(=O)C(=O)NNS(=O)(=O)c2ccc(C)cc2)cc1	9	0.33	0.9	0.9	1	7	.
